Measured values as given in ChEMBL document CHEMBL1140867, “Photodynamic molecular beacon triggered by fibroblast activation protein on cancer-associated fibroblasts for diagnosis and treatment of epithelial cancers” (J Med Chem, 2009).
Peptide text beside a SMILES is read from it. * marks the point of attachment. Pyropheophorbide(a) = C=Cc1c(C)c2cc3nc(c4c5[nH]c(cc6nc(cc1[nH]2)C(C)=C6CC)c(C)c5C(=O)C4)[C@@H](CCC(=O)*)[C@@H]3C

Assays:
HEK293 = assay: Photocytotoxicity against mouse FAP expressing HEK293 cells assessed as reduction of cell viability at 4 uM in presence of 2 J cm'-2 radiation by MTT assay; assay type: functional, Homo sapiens
Procedure, shortened: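 HEK-mFAP and HEK-Vector cells, 2.5×10^4 per well, grown 2 days, then incubated 24 h with compound diluted in FBS-free DMEM (DMSO/Tween 80 formulation) at 8 or 4 µM. Cells rinsed and refed, then irradiated with a 670 nm laser at 130 mW cm⁻², 16 s (2 J cm⁻²) or kept dark. Incubated overnight; MTT 2 h, SDS/HCl solubilization, absorbance read at 570 nm.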

[1] = substrate: C=Cc1c(C)c2cc3nc(c4c5[nH]c(cc6nc(cc1[nH]2)C(C)=C6CC)c(C)c5C(=O)C4)[C@@H](CCC(=O)N[C@H](C(=O)N[C@@H](CO)C(=O)NCC(=O)N1CCC[C@H]1C(=O)N[C@@H](CC(N)=O)C(=O)N[C@@H](CCC(N)=O)C(=O)N[C@@H](CCC(=O)O)C(=O)N[C@@H](CCC(N)=O)C(=O)N[C@@H](CCCCNOC(=O)CCCN(C)c1ccc(/N=N/c2cccc4nc5ccc(N(CC)CC)cc5[n+](-c5ccccc5)c24)cc1)C(N)=O)[C@@H](C)O)[C@@H]3C; assay: Activity of mouse FAP assessed as enzyme mediated drug cleavage by measuring increase in fluorescence intensity
Procedure, shortened: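 Purified murine FAP (2 µg) with substrate at 0.1–6 µM in 1 mL 0.12 M NaCl/0.12 M TRIS pH 7.37 (substrate first dissolved in DMSO/Tween 80), 37 °C. Fluorescence followed continuously at ex 650/em 675 nm; excess mFAP (10 µg) added after 1 h. Initial rates (10% depletion), triplicate; Vmax, Km, kcat and kcat/Km from nonlinear Michaelis–Menten fit.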

Molecule: C=Cc1c(C)c2cc3nc(c4c5[nH]c(cc6nc(cc1[nH]2)C(C)=C6CC)c(C)c5C(=O)C4)[C@@H](CCC(=O)N[C@H](C(=O)N[C@@H](CO)C(=O)NCC(=O)N1CCC[C@H]1C(=O)N[C@@H](CC(N)=O)C(=O)N[C@@H](CCC(N)=O)C(=O)N[C@@H](CCC(=O)O)C(=O)N[C@@H](CCC(N)=O)C(=O)N[C@@H](CCCCN)C(N)=O)[C@@H](C)O)[C@@H]3C ({Pyropheophorbide(a)}-TSGPNQEQK-NH2)
- Activity (HEK293): 40%

B1: Prolyl endopeptidase FAP (Mus musculus), P97321 (protein)
chain: MKTWLKTVFGVTTLAALALVVICIVLRPSRVYKPEGNTKRALTLKDILNGTFSYKTYFPNWISEQEYLHQSEDDNIVFYNIETRESYIILSNSTMKSVNATDYGLSPDRQFVYLESDYSKLWRYSYTATYYIYDLQNGEFVRGYELPRPIQYLCWSPVGSKLAYVYQNNIYLKQRPGDPPFQITYTGRENRIFNGIPDWVYEEEMLATKYALWWSPDGKFLAYVEFNDSDIPIIAYSYYGDGQYPRTINIPYPKAGAKNPVVRVFIVDTTYPHHVGPMEVPVPEMIASSDYYFSWLTWVSSERVCLQWLKRVQNVSVLSICDFREDWHAWECPKNQEHVEESRTGWAGGFFVSTPAFSQDATSYYKIFSDKDGYKHIHYIKDTVENAIQITSGKWEAIYIFRVTQDSLFYSSNEFEGYPGRRNIYRISIGNSPPSKKCVTCHLRKERCQYYTASFSYKAKYYALVCYGPGLPISTLHDGRTDQEIQVLEENKELENSLRNIQLPKVEIKKLKDGGLTFWYKMILPPQFDRSKKYPLLIQVYGGPCSQSVKSVFAVNWITYLASKEGIVIALVDGRGTAFQGDKFLHAVYRKLGVYEVEDQLTAVRKFIEMGFIDEERIAIWGWSYGGYVSSLALASGTGLFKCGIAVAPVSSWEYYASIYSERFMGLPTKDDNLEHYKNSTVMARAEYFRNVDYLLIHGTADDNVHFQNSAQIAKALVNAQVDFQAMWYSDQNHGISSGRSQNHLYTHMTHFLKQCFSLSD
- Km [1]: 1.02 µM
- Vmax [1]: 36 pmol/min
- kcat [1]: 0.0292 s⁻¹
